Results on 14 molecules are retold here after article PMC2018624 (Nucleic Acids Research, 2007).

Square brackets hold non-standard residues; d marks the D form. Ends that are not written are not given here. Peptide text beside a SMILES is read from it. * marks the point of attachment. Biotin = O=C1N[C@H]2[C@H](CS[C@H]2CCCCC(=O)*)N1; pS = N[C@@H](COP(=O)(O)O)C(=O)O Where only a bound is given, the exact number is not on record here.

One experiment concerns HEK293 cells. The experiment can be described thus: 53BP1 retention at sites of DNA damage. In kind it is cell-based. Particulars: HEK293, 10 Gy IR, 45 min recovery.
The next experiment has as its system FLAG-hPTIP. In words: Co-immunoprecipitation of mutant HA-53BP1 with FLAG-hPTIP after IR. In kind it is cell-based, human. Particulars: HEK293, IR 0 or 20 Gy, anti-FLAG immunoprecipitates. The procedure, abridged: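 HEK293 cells in DMEM with 10% FBS and penicillin/streptomycin at 37°C, 5% CO2. Cells co-transfected by calcium phosphate with FLAG-hPTIP and full-length HA-53BP1 carrying Ser/Thr→Ala mutations at ATM S/T-Q motifs. Cells irradiated at 0 or 20 Gy and lysed. Anti-FLAG immunoprecipitates run on SDS–PAGE and western blotted to detect co-precipitated 53BP1.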

Experiment [1] deals with 53BP1 Ser25 phosphorylation in HEK293 cells. In words: IR-induced phosphorylation of 53BP1 Ser25 in HEK293 cells. The experiment is classed as cell-based. Particulars: 10 μM inhibitor pre-incubated 1 h, IR 10 Gy, western blot.
Experiment [2] addresses hPTIP BRCT domain pair C2 (Homo sapiens, UniProt Q6ZW49). In words: BiaCore binding to hPTIP BRCT pair C2 alone.
Experiment [3] deals with hPTIP-BRCT pair C1 + C2 W929A (Homo sapiens, UniProt Q6ZW49, W929A). In words: BiaCore binding to hPTIP BRCT pair C1 + C2 W929A.
Experiment [4] has as its target hPTIP-BRCT pair C1 + C2 W676A (Homo sapiens, UniProt Q6ZW49, W676A). The experiment can be described thus: BiaCore binding to hPTIP BRCT pair C1 + C2 W676A.
The target in experiment [5] is 53BP1 peptide Non(P), biotin-… (human). In words: SPR.
Experiment [6] concerns the target 53BP1 peptide Ser25(P), biotin-…p… (human). The experiment can be described thus: SPR.
Experiment [7] has as its target S-Q-V-F (P) peptide, biotin-GAAYDI-pSQ-VFPFAKKK
The test system of a further experiment is full-length HA-53BP1. The experiment can be described thus: Co-immunoprecipitation of mutant FLAG-hPTIP with HA-53BP1 after IR. Particulars: HEK293, IR 0 or 20 Gy, anti-FLAG immunoprecipitates. In kind it is cell-based, human.
A further experiment concerns U2OS cells. In words: hPTIP nuclear focus formation after IR in U2OS cells. In kind it is cell-based. Particulars: 15 Gy IR, 45 min recovery. An outline of the steps: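 U2OS cells on glass coverslips transiently transfected with wild-type or point-mutant FLAG-hPTIP. Irradiated 0 or 15 Gy, recovered 45 min at 37°C, then fixed, permeabilised and blocked. Anti-FLAG or anti-53BP1 (1 µg/ml) 60 min at room temperature, then Alexa488/594 secondaries (2 µg/ml) 60 min. Fluorescence microscopy; anti-FLAG foci counted in ~200 transfected cells; mean ± SD.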

The test system of experiment [8] is BRCA1 Ser1524 phosphorylation in HEK293 cells. In words: IR-induced phosphorylation of BRCA1 at Ser1524. The experiment is classed as cell-based. Particulars: HEK293, IR 3 Gy, siRNA depletion or rescue, western blot.
The test system of experiment [9] is 53BP1. In words: GST-hPTIP BRCT retrieval of 53BP1 from extracts of irradiated HEK 293 cells. The experiment is classed as binding, human. Particulars: GST fusion on glutathione-sepharose, HEK 293 extract, 10 Gy IR, western blot.
In experiment [10] the test system is Chk2 Thr68 phosphorylation in HEK293 cells. In words: IR-induced phosphorylation of Chk2 at Thr68. The experiment is classed as cell-based. Particulars: HEK293, IR 3 Gy, siRNA depletion or rescue, western blot.
The target of experiment [11] is GST-hPTIP (590–1069) W929A (human, UniProt Q6ZW49 590-1069, W929A). The experiment can be described thus: SPR.
Experiment [12] concerns the target GST-hPTIP (590–1069) W676A (human, UniProt Q6ZW49 590-1069, W676A). The experiment can be described thus: SPR.
Experiment [13] has as its system 53BP1. Particulars: previous report; ref [4]; cited from earlier work.

hPTIP-BRCT pair C1 + C2 W676A, sequence (Q6ZW49 590-1069 W676A): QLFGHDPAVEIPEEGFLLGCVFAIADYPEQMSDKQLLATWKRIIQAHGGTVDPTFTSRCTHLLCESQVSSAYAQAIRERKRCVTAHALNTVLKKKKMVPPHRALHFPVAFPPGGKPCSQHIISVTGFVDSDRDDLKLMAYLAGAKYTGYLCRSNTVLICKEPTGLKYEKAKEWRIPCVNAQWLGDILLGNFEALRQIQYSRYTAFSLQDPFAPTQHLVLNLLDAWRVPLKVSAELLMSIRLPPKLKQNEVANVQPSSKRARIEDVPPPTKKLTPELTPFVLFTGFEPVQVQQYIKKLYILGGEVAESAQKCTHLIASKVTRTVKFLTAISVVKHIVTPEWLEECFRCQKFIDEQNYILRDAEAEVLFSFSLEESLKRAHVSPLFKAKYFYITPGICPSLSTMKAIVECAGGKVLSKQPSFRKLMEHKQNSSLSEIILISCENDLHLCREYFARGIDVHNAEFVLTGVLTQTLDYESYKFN
GST-hPTIP (590–1069) W676A, sequence (Q6ZW49 590-1069 W676A): as above
hPTIP-BRCT pair C1 + C2 W929A, sequence (Q6ZW49 590-1069 W929A): as the sequence (Q6ZW49 590-1069 W676A) above, with A87W, W340A counted along it
53BP1 peptide Ser25(P), biotin-…p… (human), sequence (Q12888 16-35): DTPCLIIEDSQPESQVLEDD

As to 53BP1 Ser25Ala mutant, the “retention at sites of DNA damage” value in the experiment on HEK293 cells is “indistinguishable from the wild-type protein”. Besides, the “IR-induced interaction of 53BP1 with hPTIP” value in the experiment with FLAG-hPTIP is reported as “abolished”.
Regarding `O=c1cc(-c2cccc3c2Sc2ccccc2S3)oc(N2CCOCC2)c1` [KU55933], the “IR-induced phosphorylation of 53BP1 Ser25” value in [1] is “not in cells pre-incubated with the ATM-specific inhibitor KU55933”.
Same read-out and setting: the result for `O=c1cc(N2CCOCC2)oc2c(-c3cccc4c3sc3ccccc34)cccc12` [NU7441] reads “did not affect IR-induced phosphorylation of 53BP1 Ser25”.
Take `CC[C@H](C)[C@H](NC(=O)[C@H](CC(=O)O)NC(=O)[C@H](Cc1ccc(O)cc1)NC(=O)[C@H](C)NC(=O)[C@H](C)NC(=O)CNC(=O)CCCC[C@@H]1SC[C@@H]2NC(=O)N[C@@H]21)C(=O)N[C@@H](COP(=O)(O)O)C(=O)N[C@@H](CCC(N)=O)C(=O)N[C@H](C(=O)N[C@@H](Cc1ccccc1)C(=O)N1CCC[C@H]1C(=O)N[C@@H](Cc1ccccc1)C(=O)N[C@@H](C)C(=O)N[C@@H](CCCCN)C(=O)N[C@@H](CCCCN)C(=O)N[C@@H](CCCCN)C(=O)O)C(C)C` [S-Q-V-F peptide] (Biotin-GAAYDI[pS]QVFPFAKKK-OH): the Kd in experiment [2] is around 0.273 µM.
In the case of `CC[C@H](C)[C@H](NC(=O)[C@H](CC(C)C)NC(=O)[C@H](CS)NC(=O)[C@@H]1CCCN1C(=O)[C@@H](NC(=O)[C@H](CC(=O)O)NC(=O)CCCC[C@@H]1SC[C@@H]2NC(=O)N[C@@H]21)[C@@H](C)O)C(=O)N[C@H](C(=O)N[C@@H](CCC(=O)O)C(=O)N[C@@H](CC(=O)O)C(=O)N[C@@H](COP(=O)(O)O)C(=O)N[C@@H](CCC(N)=O)C(=O)N1CCC[C@H]1C(=O)N[C@@H](CCC(=O)O)C(=O)N[C@@H](CO)C(=O)N[C@@H](CCC(N)=O)C(=O)N[C@H](C(=O)N[C@@H](CC(C)C)C(=O)N[C@@H](CCC(=O)O)C(=O)N[C@@H](CC(=O)O)C(=O)N[C@@H](CC(=O)O)C(=O)O)C(C)C)[C@@H](C)CC` [Ser25(P)] (Biotin-DTPCLIIED[pS]QPESQVLEDD-OH), the Kd in experiment [3] and in experiment [4] was above 1000 µM each time.
“GST-hPTIP (590–1069) (BRCT pairs C1 + C2) (from UniProt Q6ZW49 590-1069) (domain or fragment)”: the Kd is above 1000 µM in experiment [5] and 0.526 µM in [6].
As to “GST-hPTIP (862–1069) (BRCT pair C2) (from UniProt Q6ZW49 862-1069) (domain or fragment)”, in [7], the Kd stood at 0.273 µM.
Take R910Q: the “binding of hPTIP to 53BP1 in IR-treated cells” value (“binding of hPTIP to 53BP1” for short) in the experiment with full-length HA-53BP1 is reported as “abolished”. The “nuclear focus formation after IR” value in the experiment on U2OS cells is given as “little effect on the ability of hPTIP to form foci after IR”. In addition, the “phosphorylation of BRCA1 at Ser1524” value in [8] is listed as “could not”.
Turning to W676A, the “binding of hPTIP to 53BP1” value in the experiment on full-length HA-53BP1 is on record as “abolished”. In the experiment on U2OS cells, the “nuclear focus formation after IR” value is listed as “prevented focus formation”. Moreover, the “number of nuclear foci per cell, after IR” value in the experiment with U2OS cells (∼200 transfected cells, almost all cells) is below 10 foci. Moreover, the “retrieval of 53BP1 from cell extracts” value with 53BP1 [9] is reported as “prevented”.
For the molecule W929A, the “binding of hPTIP to 53BP1” value with full-length HA-53BP1 is given as “abolished”. Besides, the “nuclear focus formation after IR” value in the experiment on U2OS cells is recorded as “prevented focus formation”.
“mutation of Ser29: 53BP1 with Ser29 singly mutated”: the “IR-induced interaction of 53BP1 with hPTIP” value in the experiment with FLAG-hPTIP was “no effect”.
For “wild-type 53BP1: HA-53BP1 carrying a silent mutation, refractory to silencing by siRNA”, the “phosphorylation of Chk2 at Thr68” value in [10] is given as “could rescue”.

B1: 53BP1 peptide Ser25(P), biotin-DTPCLIIEDpSQPESQVLEDD (peptide)
peptide: Biotin-DTPCLIIED[pS]QPESQVLEDD
For the molecule B1, the equilibrium dissociation constant (Kd) in experiment [11] and in [12] was above 1000 µM each time.

B2: hPTIP BRCT pair C2: bacterially expressed GST-hPTIP (862–1069) (protein, UniProt Q6ZW49 862-1069, looked up, fragment)
chain: TPELTPFVLFTGFEPVQVQQYIKKLYILGGEVAESAQKCTHLIASKVTRTVKFLTAISVVKHIVTPEWLEECFRCQKFIDEQNYILRDAEAEVLFSFSLEESLKRAHVSPLFKAKYFYITPGICPSLSTMKAIVECAGGKVLSKQPSFRKLMEHKQNSSLSEIILISCENDLHLCREYFARGIDVHNAEFVLTGVLTQTLDYESYKFN
modifications: GST tag
With B2, the “retrieval of phosphorylated 53BP1 from extracts of irradiated cells” value with 53BP1 [13] is given as “could retrieve phosphorylated 53BP1 from extracts of irradiated cells”.
